The text below walks through data of ChEMBL document CHEMBL1138488, “Synthesis and biological evaluation of 3,3-difluoropyridine-2,4(1H,3H)-dione and 3-deaza-3-fluorouracil base and nucleoside derivatives” (J Med Chem, 2009).

The subject of data set [1] is Moloney murine sarcoma virus. The experiment in a line: Antiviral activity against Moloney sarcoma virus replication infected in mouse […] cells assessed as virus-induced transformation of cells at <=100 uM measured on day 6 postinfection. The class given is functional, organism-based. The method in brief: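 Murine C3H/3T3 embryo fibroblasts were grown to confluency and infected with Moloney murine sarcoma virus at 75 focus-forming units. Compound concentrations were then added, and virus-induced transformation was examined microscopically at day 6 postinfection.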

The test system of data set [2] is Human alphaherpesvirus 3. The experiment in a line: Antiviral activity against thymidine kinase deficient Varicella zoster virus 07/1 infected in human HEL cells assessed as inhibition of virus-induced cytopathic effect at <=100 uM. The class given is functional, organism-based. The method in brief:
(§1)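 Confluent cell monolayers were inoculated with 100 CCID₅₀ of virus, and virus was adsorbed for 1 h. Residual virus was then removed and cells were incubated with serial compound concentrations ([…], ... µM). Cytopathicity was scored once it reached completion in untreated virus-infected control cultures.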

Another data set has as its system CCRF-CEM. The experiment in a line: Cytostatic activity against human CEM cells at <=500 uM after 3 days by Coulter counting analysis. The class given is cell-based. The conditions noted are these: 72 h. The method in brief: (§2)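 Molt4/C8 or CEM lymphocytes were seeded at 75000 cells per well with varying compound concentrations. Viable cells were counted by Coulter counter after 3 days. CC₅₀ is the concentration inhibiting cell proliferation by 50%.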

For another data set, the system named is Punta Toro virus. The experiment in a line: Antiviral activity against Punta Toro virus infected in african green monkey Vero cells assessed as inhibition of virus-induced cytopathic effect at <=100 uM. The class given is functional, organism-based. The method in brief:
as §1

In data set [3] the test system is Vesicular stomatitis virus. Kind of data set: Antiviral activity against Vesicular stomatitis virus infected in HEL cells assessed as inhibition of virus-induced cytopathic effect at <=100 uM. Format: functional, organism-based.
The test system of the next data set is Sindbis virus. The experiment in a line: Antiviral activity against Sindbis virus infected in african green monkey Vero cells assessed as inhibition of virus-induced cytopathic effect at <=100 uM. The class given is functional, organism-based. The method in brief:
as §1

The subject of data set [4] is Mammalian orthoreovirus 3. The experiment in a line: Antiviral activity against Reovirus 3 infected in african green monkey Vero cells assessed as inhibition of virus-induced cytopathic effect at <=100 uM. Format: functional, organism-based.
The test system of the next data set is Human respirovirus 3. Kind of data set: Antiviral activity against Parainfluenza virus type 3 infected in african green monkey Vero cells assessed as inhibition of virus-induced cytopathic effect at <=100 uM. Format: functional, organism-based. Summed up:
as §1

The test system of a further data set is Human alphaherpesvirus 2. Kind of data set: Antiviral activity against HSV2 strain G infected in HEL cells assessed as virus-induced cytopathic effect at <=100 uM. The class given is functional, organism-based.
Data set [5] has as its system Human alphaherpesvirus 1. The experiment in a line: Antiviral activity against HSV1 KOS infected in HEL cells assessed as virus-induced cytopathic effect at <=100 uM. Format: functional, organism-based.
Data set [6] concerns Vesicular stomatitis virus. Kind of data set: Antiviral activity against Vesicular stomatitis virus infected in human HeLa cells assessed as inhibition of virus-induced cytopathic effect at <=100 uM. Format: functional, organism-based.
The subject of data set [7] is Human immunodeficiency virus 2. The experiment in a line: Antiviral activity against HIV2 ROD replication in human CEM cells assessed as virus-induced giant cell formation at <=100 uM after 4 days. The class given is functional, organism-based. The conditions noted are these: CCRF-CEM. The method in brief:
(§3)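 CEM cells (~3 × 10⁵ cells/cm³) were infected with 100 CCID₅₀/mL of HIV-1(III_B) or HIV-2(ROD) and seeded into wells containing compound dilutions. After 4 days at 37 °C, virus-induced giant cell formation was examined microscopically.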

The next data set has as its system Vaccinia virus. Kind of data set: Antiviral activity against Vaccinia virus infected in HEL cells assessed as inhibition of virus-induced cytopathic effect at <=100 uM. The class given is functional, organism-based. The conditions noted are these: Orthopoxvirus vaccinia.
The nature of data set [8]: Cytostatic activity against human Molt4/C8 cells at <=500 uM after 3 days by Coulter counting analysis. The conditions noted are these: molt-4, 72 h. Format: ADME, cell-based. The method in brief:
as §2

The subject of data set [9] is Human betaherpesvirus 5. The experiment in a line: Antiviral activity against HCMV Davis infected in HEL cells assessed as inhibition of virus-induced cytopathic effect at <=100 uM. The class given is functional, organism-based. The method in brief: as §1
The subject of data set [10] is Human alphaherpesvirus 3. The experiment in a line: Antiviral activity against thymidine kinase expressing Varicella zoster virus Oka infected in human HEL cells assessed as inhibition of virus-induced cytopathic effect at <=100 uM. Format: functional, organism-based. Summed up: as §1
Data set [11] has as its system Human betaherpesvirus 5. Kind of data set: Antiviral activity against HCMV AD169 infected in HEL cells assessed as inhibition of virus-induced cytopathic effect at <=100 uM. The class given is functional, organism-based. Summed up:
as §1

Data set [12] concerns Human alphaherpesvirus 1. The experiment in a line: Antiviral activity against acyclovir-resistant […] kinase-deficient HSV1 KOS infected in HEL cells assessed as virus-induced cytopathic effect at <=100 uM. The class given is functional, organism-based.
Data set [13] concerns Respiratory syncytial virus. The experiment in a line: Antiviral activity against Respiratory syncytial virus infected in human HeLa cells assessed as inhibition of virus-induced cytopathic effect at <=100 uM. The class given is functional, organism-based. The method in brief:
as §1

The subject of another data set is L1210. The experiment in a line: Cytostatic activity against mouse L1210 cells at <=500 uM after 2 days by Coulter counting analysis. The conditions noted are these: l1210, 48 h. Format: ADME, cell-based. The method in brief: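 Murine leukemia L1210 cells were seeded at 50000 cells per well with varying compound concentrations. Viable cell number was counted by Coulter counter after 2 days.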

Data set [14] concerns Human immunodeficiency virus 1. Kind of data set: Antiviral activity against HIV1 3B replication in human CEM cells assessed as virus-induced giant cell formation at <=100 uM after 4 days. The conditions noted are these: CCRF-CEM. Format: functional, organism-based. The method in brief:
as §3

The test system of another data set is Coxsackievirus B4. Kind of data set: Antiviral activity against Coxsackievirus B4 infected in human HeLa cells assessed as inhibition of virus-induced cytopathic effect at <=100 uM. The class given is functional, organism-based. Summed up: as §1

SMILES strings stand for the structures. Calls of active or inactive are those of the source. No cut-off for these calls is given here.

Turning to `NC(=O)Cc1ccn([C@H]2C[C@H](O)[C@@H](CO)O2)c(=O)c1F`, the outcome (in data set [1]; in the data set with Human alphaherpesvirus 3 [2]; in the data set on Punta Toro virus; in data set [3]; with Sindbis virus; in data set [4]) was inactive. Moreover, the result (with Human respirovirus 3; in the data set on Human alphaherpesvirus 2; in the data set on Human alphaherpesvirus 1 [5]; in data set [6]; in data set [7]; with Vaccinia virus) was inactive. For the same molecule, the result (in the data set on Human betaherpesvirus 5 [9]; in the data set with Human alphaherpesvirus 3 [10]; in the data set on Human betaherpesvirus 5 [11]; with Human alphaherpesvirus 1 [12]; in [13]; in data set [14]) was inactive. For the same molecule, the result in the data set with Coxsackievirus B4 was inactive. The Activity result (in the data set with CCRF-CEM; in [8]; in the data set on L1210) was “Not Active” in each case.

For the molecule `O=C1N([C@H]2C[C@H](O)[C@@H](CO)O2)C=CC(O)(c2ccccc2)C1(F)F` (some centres not stated), the result (in data set [1]; in the data set on Human alphaherpesvirus 3 [2]; in the data set with Punta Toro virus; in data set [3]; in the data set with Sindbis virus; in data set [4]) was inactive. Besides, the outcome (in the data set on Human respirovirus 3; in the data set on Human alphaherpesvirus 2; with Human alphaherpesvirus 1 [5]; in data set [6]; in [7]; with Vaccinia virus) was inactive. Moreover, the result (in the data set with Human betaherpesvirus 5 [9]; in the data set with Human alphaherpesvirus 3 [10]; in the data set with Human betaherpesvirus 5 [11]; in the data set with Human alphaherpesvirus 1 [12]; in data set [13]; in data set [14]) was inactive. Moreover, the outcome with Coxsackievirus B4 was inactive. The Activity result (in the data set on CCRF-CEM; in data set [8]; in the data set on L1210) was “Not Active” in each case.

Consider `NC(=O)Cc1ccn([C@@H]2O[C@H](CO)[C@@H](O)[C@@H]2O)c(=O)c1F`, for which the result (in [1]; in the data set with Human alphaherpesvirus 3 [2]; with Punta Toro virus; in [3]; in the data set with Sindbis virus; in data set [4]) was inactive. Besides, the outcome (with Human respirovirus 3; with Human alphaherpesvirus 2; with Human alphaherpesvirus 1 [5]; in data set [6]; in data set [7]; in the data set on Vaccinia virus) was inactive. Besides, the outcome (with Human betaherpesvirus 5 [9]; in the data set on Human alphaherpesvirus 3 [10]; with Human betaherpesvirus 5 [11]; with Human alphaherpesvirus 1 [12]; in data set [13]; in data set [14]) was inactive. The outcome in the data set on Coxsackievirus B4 was inactive. Further, the Activity entry (with CCRF-CEM; in data set [8]; in the data set with L1210) was “Not Active” throughout.

Consider `C#CC1(O)C=CN([C@@H]2O[C@H](CO)[C@@H](O)[C@H]2O)C(=O)C1(F)F` (some centres not stated), for which the outcome (in data set [1]; in the data set with Human alphaherpesvirus 3 [2]; in the data set with Punta Toro virus; in data set [3]; in the data set on Sindbis virus; in [4]) was inactive. For the same molecule, the result (in the data set with Human respirovirus 3; in the data set with Human alphaherpesvirus 2; with Human alphaherpesvirus 1 [5]; in [6]; in data set [7]; with Vaccinia virus) was inactive. For the same molecule, the result (in the data set with Human betaherpesvirus 5 [9]; with Human alphaherpesvirus 3 [10]; with Human betaherpesvirus 5 [11]; in the data set on Human alphaherpesvirus 1 [12]; in data set [13]; in [14]) was inactive. Moreover, the result in the data set with Coxsackievirus B4 was inactive. The Activity entry (in the data set with CCRF-CEM; in data set [8]; in the data set with L1210) was “Not Active” in each case.

On to `O=c1c(F)c(O)ccn1[C@@H]1O[C@H](CO)[C@@H](O)[C@@H]1O`, for which the outcome (in [1]; in the data set with Human alphaherpesvirus 3 [2]; in the data set with Punta Toro virus; in data set [3]; with Sindbis virus; in [4]) was inactive. Moreover, the outcome (with Human respirovirus 3; in the data set with Human alphaherpesvirus 2; in the data set on Human alphaherpesvirus 1 [5]; in data set [6]; in data set [7]; with Vaccinia virus) was inactive. The result (in the data set on Human betaherpesvirus 5 [9]; with Human alphaherpesvirus 3 [10]; with Human betaherpesvirus 5 [11]; in the data set on Human alphaherpesvirus 1 [12]; in data set [13]; in data set [14]) was inactive. Further, the result in the data set on Coxsackievirus B4 was inactive. Moreover, the Activity result (with CCRF-CEM; in [8]; in the data set with L1210) was “Not Active” in each case.

With `O=C1N([C@@H]2O[C@H](CO)[C@@H](O)[C@H]2O)C=CC(O)(c2ccccc2)C1(F)F` (some centres not stated), the outcome (in data set [1]; with Human alphaherpesvirus 3 [2]; in the data set on Punta Toro virus; in data set [3]; with Sindbis virus; in data set [4]) was inactive. In addition, the result (with Human respirovirus 3; in the data set on Human alphaherpesvirus 2; with Human alphaherpesvirus 1 [5]; in [6]; in data set [7]; with Vaccinia virus) was inactive. In addition, the result (in the data set on Human betaherpesvirus 5 [9]; in the data set on Human alphaherpesvirus 3 [10]; with Human betaherpesvirus 5 [11]; in the data set with Human alphaherpesvirus 1 [12]; in [13]; in data set [14]) was inactive. Moreover, in the data set with Coxsackievirus B4, the result was inactive. In addition, the Activity entry (in the data set with CCRF-CEM; in [8]; in the data set on L1210) was “Not Active” throughout.
